Screening results from PubChem.
Hits are enriched below; roughly 1.9% of the tested compounds scored in any of these assays.
TLR9-MyD88 block – inhibitors of human TLR9-MyD88 binding; Q9NR96+Q99836; CHO BLA complementation TLR9-MyD88, CCF4 FRET ratio; inhibition, % at 4.98 µM; hit rate 0.21% among 340,000;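 active means inhibition above the mean over all tested compounds plus 3 SD, cut at about 21% in these data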
MC4R barr agon – human MC4R agonism via beta-arrestin; hit rate 0.98% among 360,000; activation, % at 8.9 µM; U2OS MC4R beta-arrestin complementation, luminescence; percent of melanotan II response, DMSO zero; P32245;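 active means activation above a per-plate cutoff, the mean activation of sample wells on that plate plus 3 SD, cut at about 8% in these data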
MC4R antag cAMP – human MC4R antagonism in cAMP assay; P32245; AID 540295; inhibition, % at 6.5 µM; MC4R-expressing cells, MTII-stimulated cAMP, LANCE TR-FRET; hit rate 0.48% among 360,000;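 active means inhibition above its plate's cutoff, the mean of tested wells on that plate plus 3 SD, cut at about 29% in these data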
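system = U2OS cells with stable human MC4R expression | also added = Melanotan II challenge after compound preincubation | dosing = one concentration, 6.5 µM nominal | incubation = compound 30 min, challenge 1 h, detection 1 h | measured by = TR-FRET with Eu-cAMP and labeled anti-cAMP, 671 nm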
NTR1 ag – NTR1 (human) agonism; P30989; NTR1-U2OS beta-arrestin-GFP spot imaging, agonist mode; activation, % at 20 µM; hit rate 0.17% among 330,000; AID 493036;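 active means activation at or above 40% of the spot to cytoplasm intensity ratio, with at least 20 cells analyzed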
NOD2-RIPK2 inh – inhibitors of human NOD2-RIPK2 interaction. CHO BLA complementation NOD2-RIPK2, CCF4 ratio. inhibition, % at 4.98 µM. hit rate 0.38% among 360,000; in the data active means inhibition above about 21%
Target sequence (O43353 whole entry, looked up): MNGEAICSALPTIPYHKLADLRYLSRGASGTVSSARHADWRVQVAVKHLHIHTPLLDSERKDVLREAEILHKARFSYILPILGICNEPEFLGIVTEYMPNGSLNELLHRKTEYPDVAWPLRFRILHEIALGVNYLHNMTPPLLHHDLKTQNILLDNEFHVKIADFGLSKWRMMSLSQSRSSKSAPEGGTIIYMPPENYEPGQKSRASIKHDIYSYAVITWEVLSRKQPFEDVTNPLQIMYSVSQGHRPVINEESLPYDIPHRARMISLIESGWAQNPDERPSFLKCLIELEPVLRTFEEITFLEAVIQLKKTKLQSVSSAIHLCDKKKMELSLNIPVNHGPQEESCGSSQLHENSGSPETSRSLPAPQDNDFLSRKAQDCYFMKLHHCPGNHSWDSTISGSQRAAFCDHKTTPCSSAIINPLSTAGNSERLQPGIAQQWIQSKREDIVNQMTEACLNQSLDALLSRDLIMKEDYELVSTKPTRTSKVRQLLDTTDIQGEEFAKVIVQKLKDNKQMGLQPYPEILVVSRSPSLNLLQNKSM
TLR4 MyD88 comp – TLR4-MyD88 interaction inhibition in cells. AID 861. hit rate 0.18% among 200,000. O00206+Q99836. inhibition, % at 8.4 µM. HeLa CL3-4 TLR4/MyD88 BLA complementation, FRET ratio; in the data active means inhibition above about 25%
MC4R barr conf – human MC4R beta-arrestin agonism confirmation; U2OS MC4R beta-arrestin recruitment, luminescence; scaled DMSO 0%, Melanotan II 100%; AID 602192; activation, % at 8.9 µM; hit rate 31% among 2,400; shares compounds with MC4R barr agon;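 active means mean activation across replicates above the hit cutoff set in the earlier primary screen, cut at about 8% in these data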
MOR-DOR barr ag – activates mu-delta opioid heterodimer, MC4R agonist counter-screen; shares compounds with MC4R barr agon; U2OS PathHunter beta-arrestin, beta-gal luminescence; percent of deltorphin B response, DMSO zero; activation, % at 9.2 µM; hit rate 5.8% among 2,400; AID 602194;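 active means mean activation across replicates exceeds the hit threshold derived in the earlier primary screen, cut at about 18% in these data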
Each line names hits and unclear results; the compound was inactive in the other large screens (follow-up assays come after a bar, where shown); ! = not confirmed by another sample.

O=C(Nc1cc(F)cc(F)c1)c1ccc(NCCc2ccccc2)c([N+](=O)[O-])c1	MC4R barr agon 10.2 | MC4R barr conf inactive | MOR-DOR barr ag inactive
Cc1ccc(S(=O)(=O)NC(=O)COc2ccc([N+](=O)[O-])cc2)cc1	none (no result: TLR4 MyD88 comp)
Cn1c(SCC(=O)c2ccccc2)nnc1-c1ccncc1	none
O=C(COC(=O)/C=C/c1cccc(Cl)c1)Nc1ccc(N2CCOCC2)cc1	MC4R barr agon 9.8 (no result: TLR4 MyD88 comp) | MC4R barr conf inactive | MOR-DOR barr ag inactive
CCN1CCN(Cc2ccc(NC(=O)c3cc(NC(=O)c4cncc(-c5ccc(C#N)cc5)c4)cc(OC)c3)cc2C(F)(F)F)CC1	MC4R barr agon 13! (no result: TLR4 MyD88 comp) | MC4R barr conf 20 | MOR-DOR barr ag inactive
C=CCOc1ccc(/C=N/N2C(=O)C(CC(=O)Nc3ccc(F)cc3F)SC2=NC)cc1 (stereo not drawn)	MC4R barr agon 11 | MC4R barr conf inactive | MOR-DOR barr ag inactive
Cc1sc2nc(SCC(=O)Nc3ccccc3F)[nH]c(=O)c2c1C	MC4R barr agon 12 (no result: TLR4 MyD88 comp) | MC4R barr conf inactive | MOR-DOR barr ag inactive
CCCCNC(=O)CSc1nc(COc2ccccc2)nc2ccccc12	none
CC1CCCN(C(=O)COC(=O)C2CCN(S(=O)(=O)c3ccc(Cl)c(C(F)(F)F)c3)CC2)C1 (stereo not drawn)	MC4R barr agon 56 (no result: TLR4 MyD88 comp) | MC4R barr conf inactive | MOR-DOR barr ag inactive
O=C(CCl)N(Cc1ccccc1)c1ccccc1	MC4R barr agon 20 | MC4R barr conf 15 | MOR-DOR barr ag 18
CC(=O)Nc1cc(-c2cccc(N)c2)cn2c(-c3ccccc3)cnc12	MC4R barr agon 12 (no result: TLR9-MyD88 block, NTR1 ag, TLR4 MyD88 comp) | MC4R barr conf inactive | MOR-DOR barr ag inactive
CCCn1c(/N=C/c2c[nH]c3ccccc23)nc2ccccc21	MC4R barr agon 11 | MC4R barr conf inactive | MOR-DOR barr ag inactive
COc1ccc(C#Cc2c(-c3ccc(OC)cc3)oc3ccc(-c4ccc(OC)cc4)cc23)cc1	none (no result: TLR4 MyD88 comp)
O=C(c1cccs1)N1N=C(c2ccccc2)CC1c1ccccc1O (stereo not drawn)	MC4R barr agon 13.1 | MC4R barr conf inactive | MOR-DOR barr ag inactive
CC(NC(=O)CN1C(=O)NC2(CCCCCC2)C1=O)c1ccccc1Cl (stereo not drawn)	none (no result: TLR4 MyD88 comp)
CSCCC(NC(=O)c1cccc(S(=O)(=O)N2CCOCC2)c1)C(=O)Nc1cccc(C)c1 (stereo not drawn)	none
CCSc1cnnc2ccccc12	none (no result: NTR1 ag, TLR4 MyD88 comp)
O=C(CCNS(=O)(=O)c1ccccc1)OCc1nnc(-c2ccccc2)o1	none (no result: TLR4 MyD88 comp)
O=C(c1ccccc1)N1N=C(c2ccccc2)CC1c1ccccc1O (stereo not drawn)	MC4R barr agon 17.3 | MC4R barr conf 11.2 | MOR-DOR barr ag inactive
COc1ccc(-c2csc3ncnc(Nc4ccc(O)cc4)c23)cc1	MC4R barr agon 14.4 | MC4R barr conf inactive | MOR-DOR barr ag inactive
O=C(COC(=O)c1ccc(Cl)c(Cl)c1)NC1CCCC1	none (no result: TLR4 MyD88 comp)
CCCCOc1ccc(/C=N/NC(=S)Nc2cccc(C)c2C)cc1	none
O=C(CSc1nc2c(sc3ccccc32)c(=O)n1Cc1ccco1)NCC1CCCO1 (stereo not drawn)	MC4R barr agon 22.1 | MC4R barr conf inactive | MOR-DOR barr ag inactive
COCCn1c(=NC(=O)/C=C/c2cccs2)sc2cc(NC(C)=O)ccc21	MC4R barr agon 10 | MC4R barr conf inactive | MOR-DOR barr ag inactive
Cc1cccc(N2CCN(C(=S)Nc3ccc4nc(N5CCN(C)CC5)cc(C)c4c3)CC2)c1C	MC4R barr agon 11 (no result: NTR1 ag) | MC4R barr conf 13 | MOR-DOR barr ag inactive
Cc1ccc2nc(-c3cccc(NC(=O)c4ccc5c(c4)OCCO5)c3)oc2c1	MC4R barr agon 23 | MC4R barr conf inactive | MOR-DOR barr ag inactive
CCCCN(C)CC(O)Cn1cc(/C=C/C(=O)c2ccc(OCC)cc2)c2ccccc21 (stereo not drawn)	none (no result: TLR9-MyD88 block, MC4R barr agon, MC4R antag cAMP, NOD2-RIPK2 inh, TLR4 MyD88 comp)
Cn1c(C(=O)OCC(=O)NCc2cccs2)cc2sccc21	MC4R barr agon 10.2 | MC4R barr conf inactive | MOR-DOR barr ag inactive
O=C(NC(c1ccc(F)cc1)c1ccc2ccccc2n1)C1CCN(CCOc2ccc(Cl)cc2Cl)CC1 (stereo not drawn)	MC4R barr agon 18.5 (no result: TLR9-MyD88 block, NTR1 ag, TLR4 MyD88 comp) | MC4R barr conf 11.5 | MOR-DOR barr ag inactive
CCOC(=O)Cc1csc(NC(=O)c2sc3nc4cc(C)ccc4cc3c2N)n1	MC4R barr agon 39 | MC4R barr conf 25 | MOR-DOR barr ag inactive
Cc1cccnc1C(NC(=O)C1CCN(CCOc2ccc(Cl)cc2Cl)CC1)c1ccc(Cl)cc1 (stereo not drawn)	MC4R barr agon 34.5 (no result: TLR9-MyD88 block, NTR1 ag, TLR4 MyD88 comp) | MC4R barr conf 16.7 | MOR-DOR barr ag inactive
COC(=O)c1sccc1NC(=O)COc1ccc(F)cc1Cl	MC4R barr agon 10 | MC4R barr conf inactive | MOR-DOR barr ag inactive
CC(C)c1ccc(NC(=O)CSc2ncccc2C(=O)Oc2cccc([N+](=O)[O-])c2)cc1	MC4R barr agon 19.6 | MC4R barr conf 17.0 | MOR-DOR barr ag inactive
COc1ccc(C(=S)N2CCOCC2)cc1OC(=O)c1ccc([N+](=O)[O-])cc1	none (no result: TLR4 MyD88 comp)
Cc1ccccc1Cn1ccc(NC(=O)c2cc3nc(-c4ccco4)cc(C(F)(F)F)n3n2)n1	MC4R barr agon 15 | MC4R barr conf inactive | MOR-DOR barr ag inactive
Cc1ccc(C(OCC(O)CNCc2ccc(F)cc2)c2ccccc2)cc1 (stereo not drawn)	MC4R barr agon 14.1 (no result: TLR4 MyD88 comp) | MC4R barr conf 23.5 | MOR-DOR barr ag inactive
N#CCSc1ccccc1NC(=O)COC(=O)Cc1c[nH]c2ccccc12	none (no result: TLR4 MyD88 comp)
COc1cccc(C(=O)Nc2ccc(NC(=O)c3cc4ccccc4o3)c(OC)c2)c1	MC4R barr agon 10.3 (no result: TLR4 MyD88 comp) | MC4R barr conf inactive | MOR-DOR barr ag inactive
CCOC(Cn1cc(C)c(=O)[nH]c1=O)OCC	none
CCOC(=O)C1(C)CCCCCN1C(=O)c1snnc1C (stereo not drawn)	none (no result: TLR9-MyD88 block, NTR1 ag, TLR4 MyD88 comp)
C=C(C)c1sc(-c2ccc(Cl)cc2)nc1C	none (no result: TLR4 MyD88 comp)
Clc1cccc(-c2ccc(CNCc3ccccn3)o2)c1	none (no result: TLR4 MyD88 comp)
CC(=O)Nc1nnc(SCC(=O)c2ccc3c(c2)Cc2ccccc2-3)s1	MC4R barr agon 12 | MC4R barr conf inactive | MOR-DOR barr ag inactive
